In ChEMBL document CHEMBL1156068, “Synthesis, pharmacological and antiviral activity of 1,3-thiazepine derivatives” (Eur J Med Chem, 2009):
Active and inactive are the calls of the source. No cut-off for these calls is given here.

Key:
[1] = test system: Mammalian orthoreovirus 1; assay: Antiviral activity against Reo virus type-1 infected in BHK-21 cells assessed as protection against virus induced cytopathogenicity after 3 to 4 days by MTT assay; type: functional, organism-based
In short: (§1)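 Monolayers were grown overnight at 37 °C, 5% CO2: MDBK at 3×10^4 cells/well, BHK at 5×10^4 cells/well. Cells infected at m.o.i. 0.01. After 1 h, serial compound dilutions added in MEM with 1% FCS. Viability read by MTT after 3–4 days at 37 °C. EC50 is the concentration giving 50% protection from cytopathogenicity.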

Coxsackievirus B2 = assay: Antiviral activity against Coxsackie virus B2 infected in african green monkey Vero76 cells after 3 days by plaque reduction assay; type: functional, organism-based; settings: Vero 76
In short: (§2)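 Vero 76 monolayers (2×10^5 cells/well, overnight) infected to give 50–100 PFU/well. Unadsorbed virus removed, then DMEM with 1% FCS, 0.75% methylcellulose and serial compound dilutions added. Incubated at 37 °C for 3 days (CVB-2, HSV-1) or 5 days (RSV). Fixed and stained with 50% ethanol/0.8% crystal violet in PBS; plaques counted.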

[2] = test system: Human immunodeficiency virus 1; assay: Antiviral activity against wild type HIV1 3B infected in human MT4 cells assessed as protection against virus induced cytopathogenicity after 4 days by MTT assay; type: functional, organism-based; settings: Human immunodeficiency virus 1, 3B, MT4, 96 h
In short: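 MT-4 cells (1×10^4/well) in RPMI with serial compound dilutions were infected with HIV-1 (100 CCID50; m.o.i. 0.01). After 4 days, viability was measured by MTT. EC50 is the concentration giving 50% protection from virus-induced cytopathogenicity. Compounds were prepared as 100 mM DMSO stocks diluted in medium.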

[3] = test system: Respiratory syncytial virus; assay: Antiviral activity against Respiratory syncytial virus infected in african green monkey Vero76 cells after 5 days by plaque reduction assay; type: functional, organism-based; settings: Vero 76; in short: as §2
Human alphaherpesvirus 1 = assay: Antiviral activity against HSV1 infected in african green monkey Vero76 cells after 3 days by plaque reduction assay; type: functional, organism-based; settings: Vero 76; in short: as §2
Yellow fever virus = assay: Antiviral activity against Yellow fever virus infected in BHK-21 cells assessed as protection against virus induced cytopathogenicity after 3 to 4 days by MTT assay; type: functional, organism-based
In short: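 BHK cells were seeded at 5 × 10^4 per well and grown overnight to monolayers, then infected at m.o.i. 0.01 in serum-free medium. One hour later, MEM Earle's with 1% FCS (final) and serial compound dilutions were added. After 3–4 days at 37 °C, viability was read by MTT. EC50 is the concentration giving 50% protection from virus-induced cytopathogenicity.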

[4] = test system: Bovine viral diarrhea virus 1; assay: Antiviral activity against Bovine viral diarrhea virus infected in MDBK cells assessed as protection against virus induced cytopathogenicity after 3 to 4 days by MTT assay; type: functional, organism-based; settings: for EC50: Bovine viral diarrhea virus isolates and strains; in short: as §1
Poliovirus 1 = assay: Antiviral activity against Poliovirus type 1 Sabin infected in african green monkey Vero76 cells after 2 days by plaque reduction assay; type: functional, cell-based; settings: Vero 76
[5] = Cytotoxicity against human MT4 cells assessed as reduction of cell viability after 96 hrs by MTT assay; type: cell-based
In short: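 Exponentially growing, mock-infected MT-4 cells were seeded at 1×10^5 cells mL-1 in RPMI-1640 with 10% FCS and penicillin/streptomycin, with serial compound dilutions. Incubated 96 h at 37 °C, 5% CO2, then viability read by MTT. CC50 is the concentration reducing viability by 50%.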

Vaccinia virus = assay: Antiviral activity against Vaccinia virus infected in african green monkey Vero76 cells after 3 days by plaque reduction assay; type: functional, organism-based; settings: Orthopoxvirus vaccinia; Vero 76
[6] = test system: Vesicular stomatitis virus; assay: Antiviral activity against Vesicular stomatitis virus infected in african green monkey Vero76 cells after 2 days by plaque reduction assay; type: functional, organism-based; settings: Vero 76

Structure (SMILES) | Activity [1] | Activity (Coxsackievirus B2) | EC50 [2] | Activity [3] | Activity (Human alphaherpesvirus 1) | Activity (Yellow fever virus) | Activity [4] | Activity (Poliovirus 1) | CC50 at 96 h [5] | Activity (Vaccinia virus) | Activity [6] | EC50 (Yellow fever virus) | EC50 [4]
CC1=CC2C(C(C)C)CC1C1C(=O)N(NC(=S)Nc3ccc(Cl)c(Cl)c3)C(=O)C21 (stereo not drawn) | inactive | inactive | > 41 µM | inactive | inactive | inactive | inactive | inactive | 41 µM | inactive | inactive |  | 
CC(C)C12C=CC(C)(CC1)C1C(=O)N(NC(=S)Nc3ccc(I)cc3)C(=O)C12 (stereo not drawn) | inactive | inactive | > 100 µM | inactive | inactive | inactive | inactive | inactive | > 100 µM | inactive | inactive |  | 
CC(C)C12C=CC(C)(CC1)C1C(=O)N(N3CCCCS/C3=N\c3ccc(I)cc3)C(=O)C12 (stereo not drawn) | inactive | inactive | > 59 µM | inactive | inactive | inactive | inactive | inactive | 59 µM | inactive | inactive |  | 
Cc1ccc(/N=C2\SCCCCN2N2C(=O)C3C(C2=O)C2(C(C)C)C=CC3(C)CC2)cc1 (stereo not drawn) | inactive | inactive |  | inactive | inactive | inactive | inactive | inactive |  | inactive | inactive |  | 
CC1=CC2C(C(C)C)CC1C1C(=O)N(NC(=S)Nc3ccc(F)cc3)C(=O)C21 (stereo not drawn) | inactive | inactive | > 69 µM | inactive | inactive | inactive | inactive | inactive | 69 µM | inactive | inactive |  | 
CC1=CC2C(C(C)C)CC1C1C(=O)N(NC(=S)NCc3ccccc3)C(=O)C21 (stereo not drawn) | inactive | inactive | 30 µM | inactive | inactive |  |  | inactive | 54 µM | inactive | inactive | 41 µM | 52 µM
CC(C)C12C=CC(C)(CC1)C1C(=O)N(NC(=S)Nc3ccc(Cl)cc3)C(=O)C12 (stereo not drawn) | inactive | inactive |  | inactive | inactive | inactive | inactive | inactive |  | inactive | inactive |  | 
CC1=CC2C(C(C)C)CC1C1C(=O)N(N3CCCCS/C3=N\c3ccc(Cl)c(Cl)c3)C(=O)C21 (stereo not drawn) | inactive | inactive | > 100 µM | inactive | inactive | inactive | inactive | inactive | 100 µM | inactive | inactive |  | 
Cc1ccc(NC(=S)NN2C(=O)C3C(C2=O)C2(C(C)C)C=CC3(C)CC2)cc1 (stereo not drawn) | inactive | inactive |  | inactive | inactive | inactive | inactive | inactive |  | inactive | inactive |  | 
CC1=CC2C(C(C)C)CC1C1C(=O)N(NC(=S)Nc3ccc(Cl)cc3)C(=O)C21 (stereo not drawn) | inactive | inactive | > 45 µM | inactive | inactive | inactive | inactive | inactive | 45 µM | inactive | inactive |  | 
CC1=CC2C(C(C)C)CC1C1C(=O)N(N3CCCCS/C3=N\c3ccc(Cl)cc3)C(=O)C21 (stereo not drawn) | inactive | inactive | > 30 µM | inactive | inactive | inactive | inactive | inactive | 30 µM | inactive | inactive |  | 
CC1=CC2C(C(C)C)CC1C1C(=O)N(NC(=S)Nc3ccc(C)cc3)C(=O)C21 (stereo not drawn) | inactive | inactive |  | inactive | inactive | inactive | inactive | inactive |  | inactive | inactive |  | 
CC(C)C12C=CC(C)(CC1)C1C(=O)N(N3CCCCS/C3=N\Cc3ccccc3)C(=O)C12 (stereo not drawn) | inactive | inactive | > 100 µM | inactive | inactive | inactive | inactive | inactive | > 100 µM | inactive | inactive |  | 
C=CC/N=C1\SCCCCN1N1C(=O)C2C(C1=O)C1(C(C)C)C=CC2(C)CC1 (stereo not drawn) | inactive | inactive | > 58 µM | inactive | inactive | inactive | inactive | inactive | 58 µM | inactive | inactive |  | 
CC(C)C12C=CC(C)(CC1)C1C(=O)N(N3CCCCS/C3=N\c3ccc(Cl)cc3)C(=O)C12 (stereo not drawn) | inactive | inactive | > 32 µM | inactive | inactive | inactive | inactive | inactive | 32 µM | inactive | inactive |  | 
CC(C)C12C=CC(C)(CC1)C1C(=O)N(NC(=S)Nc3ccc(F)cc3)C(=O)C12 (stereo not drawn) | inactive | inactive |  | inactive | inactive | inactive | inactive | inactive |  | inactive | inactive |  | 
O=C1Nc2ccc(Cl)cc2[C@@](C#CC2CC2)(C(F)(F)F)O1 [EFAVIRENZ] |  |  |  |  |  |  |  |  | 35 µM |  |  |  | 
CC(C)C12C=CC(C)(CC1)C1C(=O)N(N3CCCCS/C3=N\c3ccc(F)cc3)C(=O)C12 (stereo not drawn) | inactive | inactive | > 86 µM | inactive | inactive | inactive | inactive | inactive | 86 µM | inactive | inactive |  | 
C=CCNC(=S)NN1C(=O)C2C(C1=O)C1(C(C)C)C=CC2(C)CC1 (stereo not drawn) | inactive | inactive | > 100 µM | inactive | inactive |  |  | inactive | > 100 µM | inactive | inactive |  | 52 µM
CC(C)C12C=CC(C)(CC1)C1C(=O)N(NC(=S)NCc3ccccc3)C(=O)C12 (stereo not drawn) | inactive | inactive | > 58 µM | inactive | inactive |  |  | inactive | 58 µM | inactive | inactive | 41 µM | 
